Here are results for eleven molecules from ChEMBL document CHEMBL4396915, “Synthesis of new thiazolyl-pyrazolyl-1,2,3-triazole derivatives as potential antimicrobial agents” (2019).

The test system of experiment [1] is Aspergillus niger. Put plainly: Antifungal activity against Aspergillus niger NCIM 504 assessed as inhibition of fungal growth incubated for 48 to 72 hrs by broth microdilution susceptibility method. It is filed as functional. Put shortly:
(§1)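 Tube micro-dilution in Sabouraud liquid medium. Stocks were made in DMSO and serially diluted twofold in broth to final […]. Tubes inoculated with organisms grown in potato dextrose broth and held 48-72 h at 30 C. MIC is the lowest concentration with no growth. DMSO and uninoculated-media controls were included, in triplicate.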

The subject of the next experiment is Proteus mirabilis. Put plainly: Antibacterial activity against Proteus mirabilis NCIM 2388 assessed as zone of inhibition at 80 ug/well incubated for 24 to 48 hrs by agar well diffusion method. It is filed as functional. The method in brief: (§2)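 Strains from NCIM kept on nutrient agar slants at 4 C and grown overnight at 37 C in nutrient broth. 500 microlitres of 24-48 h culture swabbed onto nutrient agar. Compounds in DMSO loaded into 5 mm wells, with a DMSO vehicle plate and streptomycin reference. Incubated 24-48 h at 37 C. Zone of inhibition measured in mm and averaged over 4 replicates.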
In general terms: Agar diffusion results depend on both activity and mobility in agar.

Experiment [2] deals with Aspergillus niger. The experiment in a line: Inhibition of CYP51 in Aspergillus niger NCIM 504 cells assessed as decrease in ergosterol biosynthesis at 31.5 ug/ml incubated for 72 hrs by spectrophotometric analysis. Put shortly: (§3)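 A. niger inoculated into potato dextrose broth with compound, untreated control, shaken 72 h at 37 C. Cells centrifuged, washed and pellet wet weight taken. Saponified in 25% alcoholic KOH 1 h at 85 C, then sterols extracted into n-heptane. Extract diluted fivefold in ethanol and scanned at 240-300 nm. Ergosterol computed as % of wet weight from A281.5 and A230, in duplicate.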

Experiment [3] concerns Aspergillus niger. Put plainly: Inhibition of CYP51 in Aspergillus niger NCIM 504 cells assessed as ergosterol synthesis measured per gram wet weight at 31.5 ug/ml incubated for 72 hrs by spectrophotometric analysis (reference value: 0.0000290836%). On the set-up: scale not given: the % may be the effect or the level left. The method in brief: as §3
Experiment [4] deals with Rhodotorula glutinis. The experiment in a line: Antifungal activity against Rhodotorula glutinis NCIM 3168 assessed as inhibition of fungal growth incubated for 48 to 72 hrs by broth microdilution susceptibility method. It is filed as functional. The method in brief: as §1
Experiment [5] deals with Rhodotorula glutinis. Put plainly: Antifungal activity against Rhodotorula glutinis NCIM 3168 assessed as zone of inhibition at 80 ug/well incubated for 48 to 72 hrs by agar well diffusion method. The note with it: read-out: IZ. It is filed as functional. The method in brief:
(§4)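 Fungi kept on potato dextrose agar slants and grown in potato dextrose broth. 500 microlitres of 48-72 h spore suspension swabbed onto Mueller Hinton agar. Compounds in DMSO loaded into 5 mm wells, with a DMSO vehicle plate and fluconazole/ravuconazole positive-control plate. Incubated 48-72 h at 30 C. Clear zone measured in mm, mean of five replicates.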

The test system of experiment [6] is Staphylococcus epidermidis. The experiment in a line: Antibacterial activity against Staphylococcus albus NCIM 2178 assessed as zone of inhibition at 80 ug/well incubated for 24 to 48 hrs by agar well diffusion method. It is filed as functional. The note with it: for zone of inhibition at 80 µg/disc: read-out: IZ. The method in brief: as §2
In experiment [7] the test system is Candida albicans. Put plainly: Antifungal activity against Candida albicans NCIM 3100 assessed as inhibition of fungal growth incubated for 48 to 72 hrs by broth microdilution susceptibility method. Format: functional. Put shortly: as §1
On the technique in general: Broth dilution looks for growth in wells or tubes with falling amounts of substance.

The next experiment relates to Escherichia coli. The experiment in a line: Antibacterial activity against Escherichia coli NCIM 2574 assessed as zone of inhibition at 80 ug/well incubated for 24 to 48 hrs by agar well diffusion method. Format: functional. The note with it: read-out: IZ. Put shortly: as §2
The test system of experiment [8] is Aspergillus niger. The experiment in a line: Antifungal activity against Aspergillus niger NCIM 504 assessed as zone of inhibition at 80 ug/well incubated for 48 to 72 hrs by agar well diffusion method. It is filed as functional. The note with it: for zone of inhibition at 80 µg/disc: read-out: IZ. Put shortly: as §4
Experiment [9] concerns Candida albicans. Put plainly: Antifungal activity against Candida albicans NCIM 3100 assessed as zone of inhibition at 80 ug/well incubated for 48 to 72 hrs by agar well diffusion method. The note with it: read-out: IZ. It is filed as functional. Put shortly:
as §4

As a reminder, the MIC is the lowest concentration found to suppress growth.

In brackets after ≈: the same amount, converted by molar mass. Activity calls are given as the source filed them. No cut-off for these calls is given here.

With `Cc1nc(-c2ccc(F)cc2)sc1-c1nn(-c2ccccc2)cc1-c1cn(Cc2ccccc2)nn1`, the figures for the MIC in the experiment with Aspergillus niger [1], in the experiment with Rhodotorula glutinis [4] and with Candida albicans [7] were 31.2 µg/mL (≈ 63.4 µM), 62.5 µg/mL (≈ 127 µM) and 125 µg/mL (≈ 254 µM), respectively. The “inhibition zone (IZ)” value in the experiment on Proteus mirabilis is “inactive”. Besides, the inhibition result in the experiment with Aspergillus niger [2] was “Active”. Further, in the experiment with Aspergillus niger [3], the Activity is 0%. Further, the zone of inhibition at 80 µg/disc with Rhodotorula glutinis [5] was determined as 16 mm; in [6], 12.2 mm; in the experiment with Escherichia coli, 11.8 mm; in the experiment on Aspergillus niger [8], 15.8 mm; in the experiment on Candida albicans [9], 16.2 mm.
In the case of `Cc1ccc(Cn2cc(-c3cn(-c4ccccc4)nc3-c3sc(-c4ccc(C)cc4)nc3C)nn2)cc1`, the minimal inhibitory concentration (MIC) with Aspergillus niger [1] came to 31.2 µg/mL (≈ 62.2 µM); in the experiment on Rhodotorula glutinis [4], 125 µg/mL (≈ 249 µM); with Candida albicans [7], 62.5 µg/mL (≈ 124 µM). Also, the “inhibition zone (IZ)” value with Proteus mirabilis and with Aspergillus niger [8] was “inactive” each time. Also, the inhibition entry in the experiment on Aspergillus niger [2] is “Active”. Besides, the Activity with Aspergillus niger [3] came to 0%. Besides, the zone of inhibition at 80 µg/disc was found to be 22.3 mm with Rhodotorula glutinis [5], 14.4 mm in [6], 10.2 mm in the experiment with Escherichia coli and 13 mm in the experiment with Candida albicans [9].
For `Cc1nc(-c2ccc(F)cc2)sc1-c1nn(-c2ccccc2)cc1-c1cn(Cc2ccc(F)cc2)nn1`, the MIC in the experiment with Aspergillus niger [1] came to 31.2 µg/mL (≈ 61.2 µM); with Rhodotorula glutinis [4], 62.5 µg/mL (≈ 122 µM); with Candida albicans [7], 125 µg/mL (≈ 245 µM). Also, in the experiment with Proteus mirabilis, the “inhibition zone (IZ)” value was “inactive”. Moreover, the inhibition entry with Aspergillus niger [2] was “Active”. Further, in the experiment with Aspergillus niger [3], the Activity came to 0%. The zone of inhibition at 80 µg/disc with Rhodotorula glutinis [5] was 13.3 mm; in experiment [6], 11.8 mm; with Escherichia coli it was 12.2 mm; in the experiment with Aspergillus niger [8], 11 mm; with Candida albicans [9], 12.8 mm.
Take `Cc1ccc(Cn2cc(-c3cn(-c4ccccc4)nc3-c3sc(-c4ccc(F)cc4)nc3C)nn2)cc1`: the figures for the minimal inhibitory concentration (MIC) with Aspergillus niger [1] and in the experiment on Rhodotorula glutinis [4] were 31.2 µg/mL (≈ 61.7 µM) and 62.5 µg/mL (≈ 123 µM), respectively. In addition, in the experiment on Proteus mirabilis, the “inhibition zone (IZ)” value is “inactive”. For the same molecule, the inhibition result in the experiment on Aspergillus niger [2] is “Active”. Besides, the Activity with Aspergillus niger [3] was found to be 0%. The zone of inhibition at 80 µg/disc in the experiment with Rhodotorula glutinis [5] came out at 16.2 mm; in experiment [6], 13.7 mm; in the experiment with Escherichia coli it was 9.6 mm; in the experiment on Aspergillus niger [8], 13 mm; in the experiment on Candida albicans [9], 12.2 mm. Further, the MIC entry in the experiment on Candida albicans [7] is “inactive”.
Turning to `Cc1ccc(-c2nc(C)c(-c3nn(-c4ccccc4)cc3-c3cn(Cc4ccc(Cl)cc4)nn3)s2)cc1`, the minimal inhibitory concentration (MIC) worked out at 31.2 µg/mL (≈ 59.7 µM) with Aspergillus niger [1] and 62.5 µg/mL (≈ 119 µM) in the experiment with Rhodotorula glutinis [4]. Moreover, the “inhibition zone (IZ)” value with Proteus mirabilis was “inactive”. Moreover, in the experiment on Aspergillus niger [2], the inhibition result was “Active”. Further, the Activity in the experiment on Aspergillus niger [3] is 0%. The zone of inhibition at 80 µg/disc in the experiment with Rhodotorula glutinis [5] amounted to 19 mm; in experiment [6], 12 mm; in the experiment on Escherichia coli, 13.6 mm; in the experiment with Aspergillus niger [8], 16 mm; with Candida albicans [9], 10 mm. The MIC entry with Candida albicans [7] was “inactive”.
For `Cc1ccc(Cn2cc(-c3cn(-c4ccccc4)nc3-c3sc(-c4ccccc4)nc3C)nn2)cc1`, in the experiment on Aspergillus niger [1], the MIC was 31.2 µg/mL (≈ 64 µM). Further, the “inhibition zone (IZ)” value (in the experiment with Proteus mirabilis; in experiment [6]) was “inactive” in each case. Moreover, the MIC entry in the experiment with Rhodotorula glutinis [4] and with Candida albicans [7] was “inactive” throughout. Also, the zone of inhibition at 80 µg/disc in the experiment on Rhodotorula glutinis [5] was 19.5 mm; in the experiment on Escherichia coli, 10 mm; in the experiment on Aspergillus niger [8], 14 mm; in the experiment with Candida albicans [9] it was 11.8 mm.
Take `Cc1nc(-c2ccccc2)sc1-c1nn(-c2ccccc2)cc1-c1cn(Cc2ccc(Br)cc2)nn1`: the minimal inhibitory concentration (MIC) in the experiment with Aspergillus niger [1] worked out at 62.5 µg/mL (≈ 113 µM); in the experiment on Rhodotorula glutinis [4], 62.5 µg/mL (≈ 113 µM); in the experiment on Candida albicans [7] it was 125 µg/mL (≈ 226 µM). The “inhibition zone (IZ)” value in the experiment on Proteus mirabilis is “inactive”. Also, the zone of inhibition at 80 µg/disc came out at 17.5 mm in the experiment with Rhodotorula glutinis [5]; 13 mm in [6]; 12 mm in the experiment with Escherichia coli; 14 mm with Aspergillus niger [8]; 16.4 mm in the experiment with Candida albicans [9].
For the molecule `Cc1ccc(Cn2cc(-c3cn(-c4ccccc4)nc3-c3sc(-c4ccc(Br)cc4)nc3C)nn2)cc1`, the values for the MIC in the experiment on Aspergillus niger [1] and in the experiment with Rhodotorula glutinis [4] were 31.2 µg/mL (≈ 55.1 µM) and 125 µg/mL (≈ 220 µM), respectively. For the same molecule, the “inhibition zone (IZ)” value in the experiment with Proteus mirabilis is “inactive”. For the same molecule, the zone of inhibition at 80 µg/disc in the experiment with Rhodotorula glutinis [5] amounted to 13.3 mm; in experiment [6] it was 12.6 mm; in the experiment on Escherichia coli, 11.6 mm; in the experiment on Aspergillus niger [8], 12.4 mm; in the experiment with Candida albicans [9], 14.6 mm. In addition, the MIC entry in the experiment with Candida albicans [7] was “inactive”.
`Cc1nc(-c2ccc(Br)cc2)sc1-c1nn(-c2ccccc2)cc1-c1cn(Cc2ccc(F)cc2)nn1`: the MIC with Aspergillus niger [1] turned out to be 62.5 µg/mL (≈ 109 µM); in the experiment with Rhodotorula glutinis [4], 62.5 µg/mL (≈ 109 µM); in the experiment on Candida albicans [7], 125 µg/mL (≈ 219 µM). Further, the “inhibition zone (IZ)” value with Proteus mirabilis is “inactive”. Further, the zone of inhibition at 80 µg/disc with Rhodotorula glutinis [5] was 11.7 mm; in [6], 12 mm; with Escherichia coli, 11.8 mm; in the experiment with Aspergillus niger [8], 17 mm; with Candida albicans [9], 12 mm.
As for `Cc1ccc(-c2nc(C)c(-c3nn(-c4ccccc4)cc3-c3cn(Cc4ccc(Br)cc4)nn3)s2)cc1`, the minimal inhibitory concentration (MIC) in the experiment on Aspergillus niger [1] was 31.2 µg/mL (≈ 55.1 µM); with Rhodotorula glutinis [4] it was 62.5 µg/mL (≈ 110 µM); in the experiment with Candida albicans [7] it was 125 µg/mL (≈ 220 µM). Also, in the experiment with Proteus mirabilis, the “inhibition zone (IZ)” value was “inactive”. The zone of inhibition at 80 µg/disc in the experiment with Rhodotorula glutinis [5] is 18.8 mm; in experiment [6] it was 12.2 mm; in the experiment with Escherichia coli, 11 mm; in the experiment on Aspergillus niger [8], 14.4 mm; in the experiment with Candida albicans [9], 14 mm.
For the molecule `Cc1nc(-c2ccccc2)sc1-c1nn(-c2ccccc2)cc1-c1cn(Cc2ccc(F)cc2)nn1`, the MIC in the experiment on Aspergillus niger [1], in the experiment on Rhodotorula glutinis [4] and in the experiment on Candida albicans [7] was 125 µg/mL (≈ 254 µM) each time. In the experiment with Proteus mirabilis, the “inhibition zone (IZ)” value was “inactive”. In addition, the zone of inhibition at 80 µg/disc in the experiment on Rhodotorula glutinis [5] is 14.6 mm; in [6], 10 mm; with Escherichia coli, 11 mm; with Aspergillus niger [8] it was 16.4 mm; with Candida albicans [9] it was 15.8 mm.
